Laboratory results reported in ChEMBL document CHEMBL1127347, “Synthesis and biological activity of bile acid-derived HMG-CoA reductase inhibitors. The role of 21-methyl in recognition of HMG-CoA reductase and the ileal bile acid transport system” (J Med Chem, 1994).
pIC50: −log10 of the molar value.

What was measured:
Oryctolagus cuniculus [1] = organism: Oryctolagus cuniculus; assay: (§1) Tested for inhibition of Na+ -dependent [3H]taurocholate uptake into rabbit ileal brush border membrane vesicles; assay type: functional
Procedure, shortened: (§2)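 Ileal brush border vesicles from male New Zealand white rabbits (4-5 kg), prepared by Mg2+ precipitation and kept in liquid nitrogen. Vesicles (50 μg protein) in 10 mM Tris-Hepes pH 7.4/300 mM mannitol were added to medium at 30 °C containing 50 μM [3H]taurocholate with 100 mM NaCl or 100 mM KCl. Uptake stopped at 60 s with ice-cold stop solution, then filtration and scintillation. Na+-dependent uptake taken as NaCl minus KCl uptake; mean ± SD, 3-10 independent experiments with different membrane preparations.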

Oryctolagus cuniculus [2] = organism: Oryctolagus cuniculus; assay: as §1; assay type: functional; procedure, shortened: as §2; remark: listed apart in the source
HepG2 = assay: Tested for inhibition of cholesterol biosynthesis in HEP G2 cells; assay type: functional, cell-based; conditions: Homo sapiens
Procedure, shortened: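 HEP G2 cells seeded at 5×10^4 cells/cm², grown 24 h in RPMI 1640/10% FCS, then 24 h in 10% lipoprotein-deficient serum. Cholesterol isolated by TLC and counted, corrected for recovery of [3H]cholesterol.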

[3] = target: T1, 3-hydroxy-3-methylglutaryl-coenzyme A reductase (Rattus norvegicus, UniProt P51639); assay: Tested for inhibition of rat liver microsomal HMG-CoA reductase
T1 sequence (P51639 whole entry): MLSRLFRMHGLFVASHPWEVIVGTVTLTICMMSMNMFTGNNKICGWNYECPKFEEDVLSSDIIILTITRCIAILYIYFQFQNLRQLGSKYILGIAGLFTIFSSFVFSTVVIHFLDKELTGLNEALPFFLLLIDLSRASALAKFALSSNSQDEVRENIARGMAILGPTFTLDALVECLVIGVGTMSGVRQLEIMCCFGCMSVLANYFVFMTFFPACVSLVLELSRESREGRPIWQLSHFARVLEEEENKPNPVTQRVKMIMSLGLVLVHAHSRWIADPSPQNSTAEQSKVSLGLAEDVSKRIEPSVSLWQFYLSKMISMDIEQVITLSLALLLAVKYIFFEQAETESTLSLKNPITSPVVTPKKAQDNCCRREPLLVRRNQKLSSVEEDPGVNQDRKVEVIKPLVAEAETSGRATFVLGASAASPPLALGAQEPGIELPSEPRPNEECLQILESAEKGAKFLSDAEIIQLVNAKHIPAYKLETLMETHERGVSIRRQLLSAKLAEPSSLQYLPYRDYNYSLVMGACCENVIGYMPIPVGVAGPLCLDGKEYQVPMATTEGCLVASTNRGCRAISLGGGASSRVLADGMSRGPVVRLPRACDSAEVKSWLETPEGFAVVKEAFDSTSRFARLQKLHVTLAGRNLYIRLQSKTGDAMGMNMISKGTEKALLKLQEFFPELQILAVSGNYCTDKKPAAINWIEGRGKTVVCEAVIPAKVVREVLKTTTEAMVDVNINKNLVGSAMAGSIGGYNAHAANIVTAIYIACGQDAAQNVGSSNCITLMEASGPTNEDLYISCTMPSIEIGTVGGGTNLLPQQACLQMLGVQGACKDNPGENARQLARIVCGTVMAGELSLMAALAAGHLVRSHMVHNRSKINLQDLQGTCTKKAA
Procedure, shortened: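 Microsomes came from livers of male Wistar rats (200-220 g) fed 2% cholestyramine for 10 days. Assay at pH 7.4 with 40 μg microsomal protein, NADP, glucose-6-phosphate and G6P dehydrogenase. Mevalonolactone separated on anion-exchange column and counted. Six concentrations in triplicate; IC50 read graphically, mean ± SD of three independent experiments.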

| SMILES | IC25 (Oryctolagus cuniculus [1]) [µM] | IC75 (Oryctolagus cuniculus [1]) [µM] | pIC50 (Oryctolagus cuniculus [2]) | pIC50 (HepG2) | pIC50 [3] |
| --- | --- | --- | --- | --- | --- |
| CC[C@H](C)C(=O)O[C@H]1C[C@@H](C)C=C2C=C[C@H](C)[C@H](CC[C@@H]3C[C@@H](O)CC(=O)O3)[C@H]21 [LOVASTATIN] | 230 | > 250 | < 3.60 | 7.54 | 8.15 |
| C[C@H](CCC(=O)O)[C@H]1CC[C@H]2[C@@H]3[C@H](O)C[C@@H]4C[C@H](O)CC[C@]4(C)[C@H]3C[C@H](O)[C@]12C [CHOLIC ACID] | 40 | 152 | 4.08 |  |  |
| CC[C@H](C)C(=O)O[C@H]1C[C@H]2[C@@H](CC[C@@H]3C[C@H](O)CC[C@@]32C)[C@@H]2CCC(CC[C@H]3C[C@@H](O)CC(=O)O3)[C@@]12C (stereo partly specified) | 87 | > 250 | 3.73 | 5.09 | 6.00 |
| C[C@H](CCC(=O)NCCS(=O)(=O)O)[C@H]1CC[C@H]2[C@@H]3[C@H](O)C[C@@H]4C[C@H](O)CC[C@]4(C)[C@H]3CC[C@]12C [TAUROCHENODEOXYCHOLATE] | 13 | 61 | 4.55 |  |  |
| CC[C@H](C)C(=O)O[C@H]1C[C@H]2[C@@H](CC[C@@H]3C[C@H](O)CC[C@@]32C)[C@@H]2CCC([C@H](C)C[C@@H]3C[C@@H](O)CC(=O)O3)[C@@]12C (stereo partly specified) | 37 | 148 | 4.07 | 4.79 | 6.19 |
| CC[C@H](C)C(=O)O[C@H]1C[C@H]2[C@@H](CC[C@@H]3C[C@H](O)CC[C@@]32C)[C@@H]2CCC(CC[C@@H]3C[C@@H](O)CC(=O)O3)[C@@]12C (stereo partly specified) | 87 | > 250 | 3.77 | 5.74 | 6.70 |
| CC[C@H](C)C(=O)O[C@H]1C[C@H]2[C@@H](CC[C@@H]3C[C@H](O)CC[C@@]32C)[C@@H]2CCC([C@H](C)C[C@H]3C[C@@H](O)CC(=O)O3)[C@@]12C (stereo partly specified) | 47 | 166 | 4.04 | 4.26 | 5.15 |
